Experimental data as given in ChEMBL document CHEMBL1833887, “Synthesis and evaluation of 7-substituted 4-aminoquinoline analogues for antimalarial activity” (J Med Chem, 2011).
In brackets after ≈: the same amount, converted by molar mass.

Key:
[1] = Ratio of EC50 for human HepG2 cells to EC50 for Plasmodium falciparum 3D7 infected in human erythrocytes
[2] = Solubility of the compound at pH 7.4 after 18 hrs by UV spectroscopic analysis; type: physicochemical; settings: buffer
Method in brief: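 Kinetic solubility. A 10 mM stock is diluted 1:100 into PBS pH 7.4 and incubated 18 h at room temperature, then filtered; the filtrate is mixed 1:1 with 1-propanol. UV spectrum (250–500 nm) compared by AUC with a 1-propanol/PBS reference. Single experiment in triplicate.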

[3] = test system: HepG2; assay: Cytotoxicity against human HepG2 cells assessed as intracellular ATP level after 72 hrs by Celltiter-Glo luminescent assay; type: cell-based; settings: HepG2, 72 h
[4] = Dissociation constant, pKa of the compound; type: physicochemical
[5] = Ratio of EC50 for human HepG2 cells to EC50 for Plasmodium falciparum K1 infected in human erythrocytes
[6] = test system: Plasmodium falciparum; assay: Ratio of EC50 for chloroquine-resistant Plasmodium falciparum K1 infected in human erythrocytes to EC50 for chloroquine-sensitive Plasmodium falciparum 3D7 infected in human erythrocytes; type: functional
[7] = test system: Plasmodium falciparum; assay: Antimalarial activity against chloroquine-resistant Plasmodium falciparum K1 infected in human erythrocytes assessed as reduction in parasitemia after 72 hrs by spectrophotometry; type: functional, organism-based; settings: K1, 72 h
[8] = Permeability of the compound at pH 7.4 after 30 mins by PAMPA; type: ADME; settings: read-out: permeability
Method in brief: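 PAMPA at pH 7.4. A 10 mM DMSO stock is diluted into system solution buffer; its UV spectrum serves as reference. Membrane painted with GIT lipid, acceptor chamber holds acceptor solution buffer. Sandwich stirred for 30 min, aqueous boundary layer set to 40. Donor and acceptor UV spectra read at 250–500 nm. Permeability coefficient from the AUCs of reference, donor and acceptor. Single experiment in triplicate.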

[9] = test system: Plasmodium falciparum; assay: Antimalarial activity against chloroquine-sensitive Plasmodium falciparum 3D7 infected in human erythrocytes assessed as reduction in parasitemia after 72 hrs by spectrophotometry; type: functional, organism-based; settings: 3D7, 72 h

For COc1ccccc1Oc1ccc2c(NCCCNCc3cccc(OC)c3O)ccnc2c1, the “Ratio EC50” value [1] was 1227, the solubility at 18 h [2] was 14.5 µM (≈ 6.66 µg/mL) and the EC50 [3] was 11.2 µM. For the same compound, the pKa [4] was 9.28, the “Ratio EC50” value [5] was 2 and the “Ratio EC50” value [6] was 626.4. The EC50 [7] was 5.7 µM, the Papp at 0.5 h [8] was 3170 nm/s and the EC50 [9] was 0.009 µM.
For c1ccc(Oc2ccc3c(NCCCNCc4ccco4)ccnc3c2)cc1, the “Ratio EC50” value [1] was 48, the solubility at 18 h [2] was 14.5 µM (≈ 5.42 µg/mL) and the EC50 [3] was 15.2 µM. For the same compound, the pKa [4] was 9.28, the “Ratio EC50” value [5] was 3 and the “Ratio EC50” value [6] was 19. For the same compound, the EC50 [7] was 5.97 µM, the Papp at 0.5 h [8] was 3170 nm/s and the EC50 [9] was 0.314 µM.
For COc1ccc(-c2ccc3c(NCCCNCc4ccco4)ccnc3c2)cc1, the “Ratio EC50” value [1] was 565.7, the solubility at 18 h [2] was 32 µM (≈ 12.4 µg/mL) and the EC50 [3] was 6 µM. The pKa [4] was 9.47, the “Ratio EC50” value [5] was 261.9 and the “Ratio EC50” value [6] was 2.2. It also gave an EC50 [7] of 0.023 µM, a Papp at 0.5 h [8] of 2370 nm/s and an EC50 [9] of 0.011 µM.
In the case of COc1ccc(F)cc1CNCCCNc1ccnc2cc(Cc3ccc4c(c3)OCO4)ccc12, the “Ratio EC50” value [1] is reported as 194.7, the solubility at 18 h [2] is reported as 32 µM (≈ 15.2 µg/mL) and the EC50 [3] is reported as 6.04 µM. The pKa [4] was 9.47, the “Ratio EC50” value [5] was 255.8 and the “Ratio EC50” value [6] was 0.8. It also gave an EC50 [7] of 0.024 µM, a Papp at 0.5 h [8] of 2370 nm/s and an EC50 [9] of 0.031 µM.
